Source: ChEMBL document CHEMBL4513216, “Probing the Open Global Health Chemical Diversity Library for Multistage-Active Starting Points for Next-Generation Antimalarials” (ACS Infect Dis, 2020)

Experiment: Toxicity liver stage against HepG2, at 10uM
Assay type: cell-based
Design: test concentration 10 uM, cell line HepG2-A16-CD81EGFP
Details: human, HepG2-A16-CD81EGFP cells; read-out: INHIBITION
How it was run: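 Uninfected HepG2-A16-CD81EGFP cells, 3 × 10^3 per well, 1536-well, plated on prespotted compound at 10 μM final, parasite-free screening media added to match infected plates; puromycin 10 μM positive, DMSO 0.5% negative; run in parallel with 48 h PbLuc assay at 37 °C, 5% CO2; viability by CellTiter-Glo luminescence, normalized to controls.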

Row | Compound | cytotoxicity at 10 µM
1 | Cc1cc(-c2nn(C)c(Cl)c2CN2CC[C@@](O)(C3CCC3)[C@H](C)C2)no1 | -7.23%
2 | O=C(N1CCCC1)N1CCC(Nc2ccncn2)CC1 | -42.1%
3 | O=C1CC[C@H]2CN(c3ncc(F)cn3)CC[C@H]2N1CCc1ccccc1 | 9.61%
4 | CCN(CC)C(CNCc1cc(F)cc(F)c1)c1ccco1 (stereo unspecified) | 5.44%
5 | Cc1nccn1CCCN1CCCC(c2nccn2C)C1 (stereo unspecified) | -10.3%
6 | CCN1CC(CN(C)Cc2nc(-c3ccc(C)o3)oc2C)CC1=O (stereo unspecified) | 5.88%
7 | O=C(C1CCOC1)N1CCC(OCc2ccccc2)CC1 (stereo unspecified) | 3.15%
8 | Cc1ccc(OC2(C(=O)O)CCN(C(=O)c3cccc(F)c3)CC2)cn1 | 2.91%
9 | CN(Cc1ccncn1)C(=O)CCc1[nH]nc2c1CCCC2 | 3.11%
10 | Cc1ccc(OC2(C(=O)O)CCN(C/C=C/c3ccco3)CC2)cn1 | -1.64%
11 | CCNC(=O)[C@@H]1C[C@@H](n2cc(CN(CC)CC)nn2)CN1 | 0.334%
12 | CN(C)C1CCCN(C(=O)CCc2csc(N)n2)CC1 (stereo unspecified) | 1.48%
13 | Fc1ccc2[nH]c(C3CCCN3CCCn3cccn3)nc2c1 (stereo unspecified) | 0.154%
14 | COCCN1CCCC(O)(CN2CCN(c3cc(C)ccn3)CC2)C1=O (stereo unspecified) | 0.622%
15 | CCCOc1ccc(C(=O)N2C[C@@H](CN3CCCC3)[C@@H](CO)C2)cc1Cl | -5.84%
16 | COC(=O)CCCC(=O)N1CCCCC1c1ccc(F)cc1 (stereo unspecified) | -42.7%
17 | Cc1cc(CN(C)c2nc(-c3ccccn3)nc3c2CCNCC3)n[nH]1 | -5.48%
18 | CN(c1ncccc1CNC(=O)c1csnn1)C1CCCCC1 | -9.31%
19 | CCN(CC1CCOCC1)C(=O)Cn1ccccc1=O | -19.9%

Row | Compound | cytotoxicity at 10 µM
20 | CC(=O)N1CCCCC1c1cc(CO)[nH]n1 (stereo unspecified) | -0.671%
21 | CCOc1cc(C)nc(N2CCN(C(=O)c3ccncc3)CC2)n1 | 3.12%
22 | CCOc1cc(C)nc(N2CCN(C(=O)c3csnn3)CC2)n1 | 2.85%
23 | Cc1cc(C(=O)N2CCCC(c3cc(C(F)(F)F)[nH]n3)C2)on1 (stereo unspecified) | 10.5%
24 | Cn1cc(-c2nc(CN3CCc4c(ncn4C)C3)cs2)cn1 | -6.54%
25 | CCc1ocnc1C(=O)N1CCCC1c1noc(C2CC2)n1 (stereo unspecified) | -4.45%
26 | COCC(=O)NC(C)Cc1ccc(Br)cc1 (stereo unspecified) | -1.01%
27 | Clc1snnc1CN1CCCCC1Cn1cccn1 (stereo unspecified) | -14.8%
28 | Cc1nc(C)n(CC2CCCN2CCCOc2ccc(C#N)cc2)n1 (stereo unspecified) | -8.33%
29 | CCc1ccc(C(=O)N2CCC(Nc3ccc(C)nn3)CC2)o1 | -11%
30 | O=C(c1cnn(-c2ccccc2)n1)N1CCCC(n2cccn2)C1 (stereo unspecified) | 1.13%
31 | CCC1CCCN(C(=O)NCc2cccnc2-n2cccn2)C1 (stereo unspecified) | -0.734%
32 | COc1c(C2CCCN2Cc2noc(C(C)C)n2)c(C)nn1C (stereo unspecified) | -8.93%
33 | CCc1nc(CN2CCCC2c2c(C)nn(C)c2OC)no1 (stereo unspecified) | -6.07%
34 | Cc1nc(C)n(CC2CCCN2Cc2nc3ccccc3s2)n1 (stereo unspecified) | -6.25%
35 | CCn1ncc2c1CCCC2NCc1cccc2c1OCO2 (stereo unspecified) | -6.43%
36 | Cc1ccc(C(=O)NC2CCN(Cc3cccc4c3OCCO4)CC2)s1 | -4.8%
37 | CC(C)(C)c1cnc(CN2CCC[C@H]2CO)o1 | -14.8%
38 | Cc1ccc2oc(C(=O)N3CCCC(c4noc(C)n4)C3)cc2n1 (stereo unspecified) | -3.56%

Row | Compound | cytotoxicity at 10 µM
39 | COc1c(CNC(c2nccn2C)C(C)C)c(C)nn1C (stereo unspecified) | -7.46%
40 | Cc1nc(C)n(CC2CCCCN2CC(=O)Nc2ccncc2)n1 (stereo unspecified) | -0.344%
41 | c1ccc(-c2nc(CN3CCc4c(ncn4C4CC4)C3)cs2)cc1 | -8.65%
42 | COc1ccc(CN2CCCCC2c2n[nH]cc2-c2cc(C)no2)cc1 (stereo unspecified) | 20.8%
43 | CCn1c(CN2CCC(O)(c3ccc4c(c3)OCO4)CC2)cnc1SC | 6.96%
44 | Cc1c(C2CCCN(C(=O)Cc3ccccn3)C2)n2c(nc1=O)CCC2 (stereo unspecified) | 8.39%
45 | CO[C@H]1CN(Cc2cccc(C#N)c2)[C@@H]2COC[C@H]12 | -5.77%
46 | CC(C)c1noc(CN2CCC(C3CCCCCN3S(C)(=O)=O)CC2)n1 (stereo unspecified) | -2.71%
47 | CN(C)Cc1nc2c(o1)CN(S(=O)(=O)c1cccs1)C2 | -112%
48 | O=C1[C@H]2CN(CC3CC3)C[C@H]2CN1c1ccsc1 | 2.88%
49 | CC(C)Nc1nc2c(cc1C(=O)NCC1CC1)CCN(C)CC2 | -5.72%
50 | Cc1nc(CN2C[C@@H]3CN(C(=O)Cc4ccccn4)C[C@@H]3C2)cs1 | -106%
51 | Cc1ccc(CN2CCC3(CC2)CCN(C(=O)c2cccnc2)C3)o1 | -93.3%
52 | Cc1ccc(N2CC[C@H]3C[C@@H](C(=O)N4CCOCC4)O[C@H]3C2)nn1 | 4.94%
53 | CC1c2ncc(COc3cccnc3)n2CCN1Cc1cnn(C)c1 (stereo unspecified) | -112%
54 | O=c1[nH]c2cn(-c3cccc(Cl)c3)c(=O)n2n1Cc1cccc(F)c1 | 11%
55 | Cc1ccccc1SCC(=O)NC1CCC(n2cnnc2)CC1 (stereo unspecified) | -48%
56 | C=c1ccoc1=C1NN=C(CNCCn2cccn2)O1 | -5.02%
